Source: ChEMBL document CHEMBL1828568, “Novel imaging agents for β-amyloid plaque based on the N-benzoylindole core” (Bioorg Med Chem Lett, 2011)

Experiments:
[1] = system: Lung; assay: Biodistribution in Kunming mouse lung at 1 uCi, iv after 15 mins by gamma counting; type: ADME, organism-based; conditions: in vivo, 0.25 h
Method in brief: (§1)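 125I-labeled tracer given intravenously to normal mice. Organs and blood were sampled at 2, 15, 30, 60, 120 and 240 min after injection. Uptake is expressed as % ID/g, averaged over 5 mice ± SD.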

[2] = system: Heart; assay: Biodistribution in Kunming mouse heart at 1 uCi, iv after 15 mins by gamma counting; type: ADME, organism-based; conditions: in vivo, 0.25 h; method in brief: as §1
[3] = system: Muscle tissue; assay: Biodistribution in Kunming mouse muscle at 1 uCi, iv after 120 mins by gamma counting; type: ADME, organism-based; conditions: in vivo, 2 h; method in brief: as §1
[4] = system: Spleen; assay: Biodistribution in Kunming mouse spleen at 1 uCi, iv after 60 mins by gamma counting; type: ADME, organism-based; conditions: in vivo, 1 h
Method in brief: (§2)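 Radioiodinated tracers given intravenously to normal mice; organs taken at 2, 15, 30, 60, 120 and 240 min after injection. Uptake expressed as % ID/g, mean ± SD of 5 mice; stomach values carry a table footnote.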

[5] = system: Blood; assay: Biodistribution in Kunming mouse blood at 1 uCi, iv after 120 mins by gamma counting; type: ADME, organism-based; conditions: in vivo, 2 h; method in brief: as §1
[6] = system: Lung; assay: Biodistribution in Kunming mouse lung at 1 uCi, iv after 60 mins by gamma counting; type: ADME, organism-based; conditions: in vivo, 1 h; method in brief: as §1
[7] = system: Stomach; assay: Biodistribution in Kunming mouse stomach assessed per organ at 1 uCi, iv after 30 mins by gamma counting; type: ADME, organism-based; conditions: in vivo, 0.5 h; method in brief: as §2
[8] = system: Blood; assay: Biodistribution in Kunming mouse blood at 1 uCi, iv after 60 mins by gamma counting; type: ADME, organism-based; conditions: in vivo, 1 h; method in brief: as §1
[9] = system: Lung; assay: Biodistribution in Kunming mouse lung at 1 uCi, iv after 240 mins by gamma counting; type: ADME, organism-based; conditions: in vivo, 4 h; method in brief: as §1
[10] = system: Spleen; assay: Biodistribution in Kunming mouse spleen at 1 uCi, iv after 240 mins by gamma counting; type: ADME, organism-based; conditions: in vivo, 4 h; method in brief: as §1
[11] = system: Lung; assay: Biodistribution in Kunming mouse lung at 1 uCi, iv after 120 mins by gamma counting; type: ADME, organism-based; conditions: in vivo, 2 h; method in brief: as §1
[12] = system: Brain; assay: Biodistribution in Kunming mouse brain at 1 uCi, iv after 60 mins by gamma counting; type: ADME, organism-based; conditions: in vivo, 1 h; method in brief: as §1
[13] = system: Spleen; assay: Biodistribution in Kunming mouse spleen at 1 uCi, iv after 15 mins by gamma counting; type: ADME, organism-based; conditions: in vivo, 0.25 h; method in brief: as §1
[14] = system: Muscle tissue; assay: Biodistribution in Kunming mouse muscle at 1 uCi, iv after 60 mins by gamma counting; type: ADME, organism-based; conditions: in vivo, 1 h; method in brief: as §1
[15] = system: Liver; assay: Biodistribution in Kunming mouse liver at 1 uCi, iv after 30 mins by gamma counting; type: ADME, organism-based; conditions: in vivo, 0.5 h; method in brief: as §1
[16] = system: Stomach; assay: Biodistribution in Kunming mouse stomach assessed per organ at 1 uCi, iv after 120 mins by gamma counting; type: ADME, organism-based; conditions: in vivo, 2 h; method in brief: as §2
[17] = system: Heart; assay: Biodistribution in Kunming mouse heart at 1 uCi, iv after 120 mins by gamma counting; type: ADME, organism-based; conditions: in vivo, 2 h; method in brief: as §1
[18] = system: Lung; assay: Biodistribution in Kunming mouse lung at 1 uCi, iv after 2 mins by gamma counting; type: ADME, organism-based; conditions: in vivo; method in brief: as §1
[19] = system: Kidney; assay: Biodistribution in Kunming mouse kidney at 1 uCi, iv after 60 mins by gamma counting; type: ADME, organism-based; conditions: in vivo, 1 h; method in brief: as §1
[20] = system: Brain; assay: Biodistribution in Kunming mouse brain at 1 uCi, iv after 30 mins by gamma counting; type: ADME, organism-based; conditions: in vivo, 0.5 h; method in brief: as §1
[21] = system: Stomach; assay: Biodistribution in Kunming mouse stomach assessed per organ at 1 uCi, iv after 2 mins by gamma counting; type: ADME, organism-based; conditions: in vivo; method in brief: as §2
[22] = system: Stomach; assay: Biodistribution in Kunming mouse stomach assessed per organ at 1 uCi, iv after 60 mins by gamma counting; type: ADME, organism-based; conditions: in vivo, 1 h; method in brief: as §2
[23] = system: Liver; assay: Biodistribution in Kunming mouse liver at 1 uCi, iv after 2 mins by gamma counting; type: ADME, organism-based; conditions: in vivo; method in brief: as §1
[24] = system: Stomach; assay: Biodistribution in Kunming mouse stomach assessed per organ at 1 uCi, iv after 240 mins by gamma counting; type: ADME, organism-based; conditions: in vivo, 4 h; method in brief: as §2
[25] = system: Kidney; assay: Biodistribution in Kunming mouse kidney at 1 uCi, iv after 2 mins by gamma counting; type: ADME, organism-based; conditions: in vivo; method in brief: as §1
[26] = Octanol-phosphate buffer partition coefficient, log D of the compound at pH 7.4; type: physicochemical
Method in brief: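 Radioiodinated tracer partitioned between n-octanol and PBS at pH 7.4; log D reported as mean ± SD.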

[27] = system: Kidney; assay: Biodistribution in Kunming mouse kidney at 1 uCi, iv after 30 mins by gamma counting; type: ADME, organism-based; conditions: in vivo, 0.5 h; method in brief: as §1

- Drug uptake [1]: 11.13 % ID/g
- Drug uptake [2]: 3.52 % ID/g
- Drug uptake [3]: 0.65 % ID/g
- Drug uptake [4]: 7.16 % ID/g
- Drug uptake [5]: 3.12 % ID/g
- Drug uptake [6]: 6.39 % ID/g
- Drug uptake [7]: 4.92 %ID
- Drug uptake [8]: 3.79 % ID/g
- Drug uptake [9]: 2.95 % ID/g
- Drug uptake [10]: 4.45 % ID/g
- Drug uptake [11]: 4.31 % ID/g
- Drug uptake [12]: 1.04 % ID/g
- Drug uptake [13]: 8.04 % ID/g
- Drug uptake [14]: 1.3 % ID/g
- Drug uptake [15]: 14.05 % ID/g
- Drug uptake [16]: 5.31 %ID
- Drug uptake [17]: 1.21 % ID/g
- Drug uptake [18]: 21.76 % ID/g
- Drug uptake [19]: 5.71 % ID/g
- Drug uptake [20]: 1.6 % ID/g
- Drug uptake [21]: 0.71 %ID
- Drug uptake [22]: 5 %ID
- Drug uptake [23]: 24.76 % ID/g
- Drug uptake [24]: 4.14 %ID
- Drug uptake [25]: 12.01 % ID/g
- logD [26]: 2.32
- Drug uptake [27]: 8.21 % ID/g
SMILES: COc1ccc(/C=C/C(=O)n2ccc3cc([125I])ccc32)cc1
